Assay outcomes as filed in PubChem BioAssay.
Cl transport mod = KCC2 cotransporter modulators, thallium flux, primary screen, cell-based, HEK293 KCC2, FluoZin-2 fluorescence, MLSMR; actives 2.2% (n = 190,000); AID 1456, 2008; Solute carrier family 12 member 5 (Homo sapiens), Q9H2X9; B-score of Tl+ flux slope (higher = more flux/activation; lower = inhibition) at 10 µM; KCC2 cells, thallium flux FluoZin-2 fluorescence;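 active = thallium flux slope and its plate-corrected score both differing from the plate sample mean at a set confidence after two filtering rounds, in either direction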;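 also: slope of fluorescence scaled to starting intensity during 10 to 20 s after thallium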
ROMK mod = ROMK potassium channel modulators, primary screen, cell-based, thallium flux, MLSMR library | ATP-sensitive inward rectifier potassium channel 1 (Homo sapiens), P48048 | Tet-inducible ROMK, thallium flux fluorescence; actives lie on both sides | B-score at 10 µM | actives 2% (n = 130,000);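 active = signal ratio slope over the read window, or its plate-corrected B-score, at least 3 SD from the plate mean, either direction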;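 also: B-score of the F/F0 ratio slope over 7 to 12 s after thallium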
PKD1 inh = inhibitors of human PKD1 kinase, biochemical, fluorescence polarization; Serine/threonine-protein kinase D1 (Homo sapiens), Q15139; PKD1 kinase fluorescence polarization assay; inhibition, % (no concentration beside the values); actives 0.056% (n = 200,000); in the data active = inhibition above about 50%
MDM2 E3 inh = MDM2-luciferase reporter signal enhancers, primary screen, MDM2 E3 ligase inhibitor project, cell-based, luminescence, 1536-well; cell-based MDM2 ubiquitination luciferase reporter, 2 h; 0 = plate control, 100 = twice control, blank-subtracted; actives 0.11% (n = 210,000); signal enhancement, % at 5 µM; E3 ubiquitin-protein ligase Mdm2 (Homo sapiens), Q00987;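 active = signal enhancement of 30% or more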;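 also: luminescence tracks abundance of the self-degrading MDM2-luciferase fusion protein; higher signal means inhibition of MDM2 E3 ligase activity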
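Material: stable MDM2–luciferase fusion reporter cells / Quantity: 2000 cells/well / Dosing: single 5 µM compound dose, 0.2% final DMSO / Buffer or medium: DMEM / Schedule: 4 h cell settling then 2 h compound exposure, 37 °C / Detection: luminescence with SteadyLite reagent, 15 min at room temperature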
Calpain2 inh = inhibitors of pig calpain II, primary screen, biochemical, fluorogenic peptide substrate, 1536-well. inhibition, % at 16 µM. actives 0.37% (n = 220,000). purified calpain II, 30 min. AID 1236, 2008;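 active = inhibition above about 50%, limit read from the data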
Arbovirus anti = antivirals against arbovirus infection, primary screen, cell-based, full library, 10K replicate subset. arbovirus infection cell-based antiviral screen. inhibition, % at 10 µM. actives 0.37% (n = 200,000); in the data active = inhibition above about 30%
KCC2 secondary = KCC2 modulators in sodium-free buffer, confirmation, cell-based, HEK293 KCC2, thallium flux, secondary assay. shares compounds with Cl transport mod. FluoZin2 fluorescence; hits give high values. normalised thallium flux (F/F0 slope) at 10 µM. actives 15% (n = 3,700). AID 1713, 2009;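 active = thallium flux slope above the same plate's solvent-only control mean plus 3 SD; inconclusive = the two replicate wells disagree; inactive = no significant difference from solvent-only control wells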
KCC2 bumet counter = thallium flux persisting under bumetanide in KCC2 cells, confirmation, counter-screen for KCC2 modulator project, cell-based, HEK293 KCC2, FluoZin2, secondary assay 3. AID 1714, 2009. normalized thallium flux at 10 µM. HEK293-KCC2 + bumetanide/ouabain; hits give high values. shares compounds with Cl transport mod. actives 49% (n = 3,700);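 active = thallium entry rate above the same plate's blocked-transporter control wells by more than 3 SD; inconclusive = the two repeat wells disagree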;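 also: raw slope of fluorescence over initial fluorescence between 10 and 20 s after thallium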
KCC2 secondary2 = KCC2 modulators without ouabain present, confirmation, cell-based, HEK293 KCC2, thallium flux, FluoZin2, secondary assay 2; shares compounds with Cl transport mod; thallium flux FluoZin2 fluorescence; actives lie on both sides; F/F0 rise rate, 10–20 s post-thallium; normalized thallium flux at 10 µM; actives 23% (n = 3,700);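 active = thallium flux slope more than 3 SD above or below the plate's solvent-only control mean, mostly below; inconclusive = the two repeat wells disagreed; inactive = no significant shift from solvent-only controls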;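 also: raw slope with 0.1% DMSO as baseline and bumetanide as block control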
HEK counter1 = thallium flux modulation in parental HEK cells, confirmation, counter-screen for KCC2 modulator project, cell-based, counterscreen 1. shares compounds with Cl transport mod. HEK293 parental cells, thallium flux FluoZin2, ouabain; baseline-ratio fluorescence slope, 10–20 s after thallium. thallium flux rate (normalised fluorescence) at 10 µM. actives 46% (n = 3,700). AID 1716, 2009;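 active = thallium flux rate significantly above the same plate's solvent-only control wells, beyond their mean plus 3 SD; inconclusive = the two replicate wells gave conflicting results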
KCC2 retest ouab = KCC2 inhibitors and activators, ouabain retest, confirmation, HEK-KCC2 cells; shares compounds with Cl transport mod; raw Tl+ flux slope (below DMSO = inhibition, above = activation) at 10 µM; actives 48% (n = 3,700); HEK293-KCC2, thallium flux FluoZin2 fluorescence; bidirectional: low = inhibitor, high = activator;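 active = thallium flux slope beyond 3 SD from same-plate DMSO control mean in most replicates, usually higher, sometimes lower; inconclusive = repeat tests gave conflicting results; inactive = no significant difference from controls in most replicates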;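 also: slope of initial-normalized fluorescence between seconds 10 and 20 after thallium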
HEK counter2 = native HEK Tl+ uptake effects, second counter-screen – HEK cells, counterscreen 2, counter-screen for KCC2 modulator project, confirmation; shares compounds with Cl transport mod; HEK293 parental, thallium flux FluoZin-2 fluorescence slope; thallium flux slope at 10 µM; actives 33% (n = 3,700); AID 1718, 2009;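 active = thallium flux slope above the same plate's solvent-control mean plus 3 SD in both duplicate wells; inconclusive = duplicate wells that disagreed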;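 also: run without ouabain in cells lacking the KCC2 cotransporter; slope of fluorescence scaled to its starting value between 10 and 20 s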
An asterisk follows results filed as active; ? = inconclusive; . = no result shown. In the library only some 3.7% were active in any assay of this set; here they are far more common.

SMILES	Cl transport mod	ROMK mod	PKD1 inh	MDM2 E3 inh	Calpain2 inh	Arbovirus anti	KCC2 secondary	KCC2 bumet counter	KCC2 secondary2	HEK counter1	KCC2 retest ouab	HEK counter2
CN1c2ccccc2C(O)=C(C(=S)Nc2ccc(Cl)cc2)S1(=O)=O	.	.	-2	-9	19	26	0.0065	0.021*	0.035	0.017*	?	0.021*
O=C(NNc1nc2c(F)cccc2s1)C1COc2ccccc2O1 (stereo unspecified)	10*	-0.23	-2	-6	-8	23	0.0078	0.037*	0.047*	0.035*	0.038*	0.03*
O=S(=O)(Nc1cccc2nsnc12)c1ccccc1	0.87	.	-4	-14	-19	7	.	.	.	.	.	.
S=C(NCCc1ccccc1)Nc1ccc(Br)cn1	2.6	1.3	-2	-12	24	1	.	.	.	.	.	.
COc1cc(CNCCN2CCOCC2)ccc1OCc1cccc(Cl)c1	-0.59	-1.1	1	-18	-33	-29	.	.	.	.	.	.
NC(=O)N1CC(O)CC1C(=O)Nc1ccc(Cl)c(Cl)c1 (stereo unspecified)	1.3	-0.0052	-6	-5	16	6	0.0056	0.0044	0.032	0.0085	0.02	0.011
CC(=O)c1ccc(NC(=S)N2c3ccccc3CC2C)cc1 (stereo unspecified)	-0.41	.	7	-23	40	14	.	.	.	.	.	.
Nc1nc(-c2ccccc2)nc2sc3c(c12)CCCC3	0.31	-0.53	-2	-30	0	7	.	.	.	.	.	.
NS(=O)(=O)c1cccc(NC(=O)CN2CCN(Cc3ccc4c(c3)OCO4)CC2)c1	-0.61	.	-13	0	-2	2	.	.	.	.	.	.
C=CCn1c(O)c(N=NC(=S)Nc2ccccc2F)c2cc(S(=O)(=O)N3CCOCC3)ccc21	64*	-0.14	-5	-11	-148	-3	0.018*	0.05*	0.038	0.056*	0.049*	0.02*
c1ccc(OCc2nn3c(C4CCCCC4)nnc3s2)cc1	-3.6*	-1.5	-6	-26	19	-23	0.014	0.0035	0.024*	?	0.013*	0.0093
CC(=O)c1cccc(NC(=S)NC(=O)c2ccccc2Cl)c1	5.4*	.	1	-22	27	7	0.008	0.026*	0.034	0.017*	0.028*	0.013*
Cc1noc(C)c1C(=O)OCC(=O)NCCC1=CCCCC1	0.16	-1.5	0	-2	9	1	.	.	.	.	.	.
